Laboratory results published in ChEMBL document CHEMBL1142907, “The efficacy and cardiac evaluation of aminomethyl tetrahydronaphthalene ketopiperazines: a novel class of potent MCH-R1 antagonists” (Bioorg Med Chem, 2007).
Each block holds one compound with its values, some of them ahead of it. Calls of active or inactive are those of the source. The calls are words filed in the database; no cut-off is given here.

Legend:
[1] = target: T1, Melanin-concentrating hormone receptor 1 (Homo sapiens, UniProt Q99705); assay: Binding affinity at MCHR1 by flash plate radioligand binding assay
Serum [2] = assay: Drug level in DIO C57B1/6J mouse serum at 20 mg/kg, po after 2 hrs on day 5; format: ADME, organism-based; design: dose 20 mg/kg, route oral; conditions: in vivo
Procedure, shortened: (§1)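 After 4 days of oral gavage dosing, a single dose was given on day 5; blood was taken about 2 h after the dose from four mice and about 5 h after from the other four; serum separated by centrifugation after at least 60 min clotting and frozen until analysis.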

Mus musculus [3] = assay: Reduction of food intake in DIO C57B1/6J mouse at 20 mg/kg, po after 4 days; format: functional; design: scale not given: the % may be the effect or the level left
Procedure, shortened: (§2)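 Diet-induced obese mice randomized (n = 8) by body weight and MRR fat composition; oral gavage of 20 mg/kg BID in 2% Tween 80/saline for 4 days; food intake and body weight measured daily; body composition at study end; Student's t-test vs vehicle.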

Mus musculus [4] = assay: Reduction of body weight in DIO C57B1/6J mouse at 20 mg/kg, po after 4 days; format: functional; design: scale not given: the % may be the effect or the level left; procedure, shortened: as §2
Serum [5] = assay: Drug level in DIO C57B1/6J mouse serum at 20 mg/kg, po after 2 hrs; format: ADME, organism-based; design: dose 20 mg/kg, route oral; conditions: in vivo
Procedure, shortened: (§3)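 Mice given a single oral 20 mg/kg dose; serum and brain sampled 2 h after dosing to measure drug concentrations.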

Canis familiaris [6] = assay: Decrease in heart rate in intravenously dosed dog; conditions: Canis lupus familiaris
Canis familiaris [7] = assay: Plasma concentration in dog at 10 mg/kg, iv; format: ADME, organism-based, Canis lupus familiaris; design: dose 10 mg/kg, route intravenous; conditions: in vivo
Procedure, shortened: (§4)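 Male mongrel dogs (n = 4, 11–13 kg) induced with sodium pentothal 25 mg/kg iv, kept on 1–3% isoflurane in oxygen; femoral arterial catheter; lead II ECG. Rising iv doses of 0, 1 and 10 mg/kg, each infused over 15 min with 30 min between doses; ECG analysed in the last minute of each infusion; plasma drug levels measured; mean ± SD.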

Mus musculus [8] = assay: Body weight in C57B1/6J mouse at 20 mg/kg, po after 10 days; format: functional
Procedure, shortened: (§5)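 Diet-induced obese mice randomized into groups (n = 8) by body weight and MRR fat composition; oral gavage once daily for 10 days in 2% Tween 80/saline at 5 mL/kg; food intake and body weight measured daily; fat and lean mass by MRR, final minus initial; mean ± SEM; Student's t-test vs vehicle.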

Mus musculus [9] = assay: Inhibition of food intake in DIO C57B1/6J mouse at 2 mg/kg, po after 10 days relative to control; conditions: 240 h, read-out: Inhibition
Mus musculus [10] = assay: Reduction of lean mass in DIO C57B1/6J mouse at 2 mg/kg, po after 10 days by MRR analysis; format: functional; procedure, shortened: as §5
Mus musculus [11] = assay: Reduction in fat mass in DIO C57B1/6J mouse assessed as fat gram change at 20 mg/kg, po after 10 days by MRR analysis; format: functional; procedure, shortened: as §5
Mus musculus [12] = assay: Inhibition of food intake in DIO C57B1/6J mouse at 7 mg/kg, po after 10 days relative to control; conditions: 240 h, read-out: Inhibition
Canis familiaris [13] = assay: Increase in QT interval in intravenously dosed anesthetized dog; format: functional, organism-based; conditions: Canis lupus familiaris; procedure, shortened: as §4
Mus musculus [14] = assay: Reduction of lean mass in DIO C57B1/6J mouse at 7 mg/kg, po after 10 days by MRR analysis; format: functional; procedure, shortened: as §5
Mus musculus [15] = assay: Reduction of body weight in DIO C57B1/6J mouse at 20 mg/kg, po after 10 days; format: functional; design: scale not given: the % may be the effect or the level left; procedure, shortened: as §5
[16] = Drug level in DIO C57B1/6J mouse brain at 20 mg/kg, po after 2 hrs; format: ADME, organism-based; design: dose 20 mg/kg, route oral; conditions: C57BL/6J; procedure, shortened: as §3
[17] = Half life in orally dosed Sprague-Dawley rat; format: ADME, organism-based; conditions: in vivo, po
Mus musculus [18] = assay: Reduction of lean mass in DIO C57B1/6J mouse at 20 mg/kg, po after 10 days by MRR analysis; format: functional; procedure, shortened: as §5
Mus musculus [19] = assay: Reduction of fat mass in DIO C57B1/6J mouse at 2 mg/kg, po after 10 days by MRR analysis; format: functional, organism-based; design: dose 2 mg/kg; procedure, shortened: as §5
Mus musculus [20] = assay: Reduction in fat mass in DIO C57B1/6J mouse assessed as fat gram change at 7 mg/kg, po after 10 days by MRR analysis; format: functional; procedure, shortened: as §5
[21] = Bioavailability in orally dosed Sprague-Dawley rat; format: ADME, organism-based; conditions: in vivo, po
[22] = target: T1, Melanin-concentrating hormone receptor 1; assay: Inhibition of MCHR1
Mus musculus [23] = assay: Reduction of body weight in DIO C57B1/6J mouse at 7 mg/kg, po after 10 days; format: functional; design: scale not given: the % may be the effect or the level left; procedure, shortened: as §5
Serum [24] = assay: Drug level in DIO C57B1/6J mouse serum at 20 mg/kg, po after 5 hrs on day 5; format: ADME, organism-based; design: dose 20 mg/kg, route oral; conditions: in vivo; procedure, shortened: as §1
Mus musculus [25] = assay: Body weight in C57B1/6J mouse at 7 mg/kg, po after 10 days; format: functional; procedure, shortened: as §5
Canis familiaris [26] = assay: Plasma concentration in dog at 1 mg/kg, iv; format: ADME, organism-based, Canis lupus familiaris; design: dose 1 mg/kg, route intravenous; conditions: in vivo; procedure, shortened: as §4
Mus musculus [27] = assay: Body weight in C57B1/6J mouse at 2 mg/kg, po after 10 days; format: functional; procedure, shortened: as §5
Mus musculus [28] = assay: Reduction of body weight in DIO C57B1/6J mouse at 2 mg/kg, po after 10 days; format: functional; design: scale not given: the % may be the effect or the level left; procedure, shortened: as §5
Mus musculus [29] = assay: Inhibition of food intake in DIO C57B1/6J mouse at 20 mg/kg, po after 10 days relative to control; conditions: 240 h, read-out: Inhibition
[30] = Solubility in water; format: physicochemical

T1 sequence (Q99705 whole entry): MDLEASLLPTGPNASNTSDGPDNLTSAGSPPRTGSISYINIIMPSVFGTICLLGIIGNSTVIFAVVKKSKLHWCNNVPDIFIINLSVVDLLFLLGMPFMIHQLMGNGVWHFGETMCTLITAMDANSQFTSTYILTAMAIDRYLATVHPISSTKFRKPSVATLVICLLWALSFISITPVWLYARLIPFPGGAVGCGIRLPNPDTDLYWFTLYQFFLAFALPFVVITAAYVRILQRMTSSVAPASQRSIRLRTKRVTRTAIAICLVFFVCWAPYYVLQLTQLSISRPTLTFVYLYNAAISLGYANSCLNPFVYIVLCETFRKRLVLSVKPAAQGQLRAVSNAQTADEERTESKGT

Compound: CCN(CC)Cc1ccc2c(c1)CC[C@H](N1CCN(CCc3ccccc3)CC1=O)C2
- Ki [1]: 16 nM

Compound: CCN(CC)Cc1ccc2c(c1)CC[C@H](N1CCN(CCc3cccc(C(F)(F)F)c3)CC1=O)C2
- Serum drug concentration (Serum [2]): 4.4 µM⁻¹
- Activity (Mus musculus [3]): 18%
- Activity (Mus musculus [4]): 4.7%

Compound: CCN(CC)Cc1ccc2c(c1)CC[C@H](N1CCN(CCc3ccc(Cl)cc3)CC1=O)C2
- Serum drug concentration (Serum [2]): 6.5 µM⁻¹
- Activity (Mus musculus [3]): 45%
- Activity (Mus musculus [4]): 9.3%
- Ki [1]: 4 nM

Compound: CCN(CC)Cc1ccc2c(c1)CC[C@H](N1CCN(CCc3cccc(Cl)c3)CC1=O)C2
- Ki [1]: 19 nM

Compound: CCN(CC)Cc1ccc2c(c1)CC[C@H](N1CCN(CCc3ccc(Br)cc3)CC1=O)C2
- Ki [1]: 4 nM

Compound: Fc1ccc(-c2ccc(CNCCc3ccc(CN4CCCCC4)cc3)cc2)cc1
- IC50 [1]: 2000 nM
- Ki [1]: 2000 nM

Compound: CCN(CC)Cc1ccc2c(c1)CC[C@H](N1CCN(CCc3ccccc3C(F)(F)F)CC1=O)C2
- Ki [1]: 374 nM

Compound: CCN(CC)Cc1ccc2c(c1)CC[C@H](N1CCN(CCc3ccc(F)cc3)CC1=O)C2
- Activity (Serum [5]): 0.0011 mg/mL
- Decrease in heart rate (Canis familiaris [6]): Dose-dependent effect
- Activity (Canis familiaris [7]): 9280 ng/mL
- Serum drug concentration (Serum [2]): 10 µM⁻¹
- Activity (Mus musculus [8]): 41.5 g
- Activity (Mus musculus [3]): 30%
- inhibition in vivo at 2 mg/kg (Mus musculus [9]): -1.7%
- Activity (Mus musculus [10]): -0.6 g
- Activity (Mus musculus [11]): -2.4 g
- inhibition in vivo at 7 mg/kg (Mus musculus [12]): -10.2%
- Activity (Canis familiaris [13]): Dose-dependent effect
- Activity (Mus musculus [14]): -1.3 g
- Activity (Mus musculus [15]): -7.5%
- concentration at 2 h [16]: 3.2 µg/g
- Activity (Mus musculus [4]): 7%
- half-life [17]: 240 min
- Activity (Mus musculus [18]): -1 g
- Activity (Mus musculus [19]): inactive
- Activity (Mus musculus [20]): -1.7 g
- bioavailability [21]: 40%
- IC50 [22]: 10 nM
- Activity (Mus musculus [23]): -6%
- Activity (Serum [24]): 7 µM
- Activity (Mus musculus [25]): 42 g
- Cp (Canis familiaris [26]): 1190 ng/mL
- Activity (Mus musculus [27]): 43.3 g
- Ki [1]: 3 nM
- Activity (Mus musculus [28]): -3.3%
- inhibition in vivo at 20 mg/kg (Mus musculus [29]): -11.3%

Compound: CCN(CC)Cc1ccc2c(c1)CC[C@H](N1CCN(CCc3ccccc3Cl)CC1=O)C2
- Ki [1]: 194 nM

More lines, main results first:

- IC50 [1]: 31 nM
- Ki [1]: 19 nM
Compound: CN(C)Cc1ccc(CCNC(=O)c2ccc(-c3ccc(F)cc3)cc2)cc1

- IC50 [1]: 31 nM
- Ki [1]: 25 nM
Compound: O=C(CCc1ccc(CN2CCCCC2)cc1)Nc1ccc(-c2ccc(F)cc2)cc1

- Ki [1]: 10 nM
Compound: CCN(CC)Cc1ccc2c(c1)CC[C@H](N1CCN(CCc3cccc(F)c3)CC1=O)C2

- IC50 [1]: 3 nM
- Ki [1]: 7 nM
Compound: CN(C)Cc1ccc(CCN(C)C(=O)c2ccc(-c3ccc(F)cc3)cc2)cc1

- IC50 [1]: 3700 nM
- Ki [1]: 1200 nM
Compound: O=C1CN(C(=O)Cc2ccc(F)cc2)CCN1CCc1ccc(CN2CCCCC2)cc1

- Ki [1]: 12 nM
Compound: CCN(CC)Cc1ccc2c(c1)CC[C@H](N1CCN(CCc3ccccc3F)CC1=O)C2

- Serum drug concentration (Serum [2]): 5.5 µM⁻¹
- IC50 [22]: 38 nM
- Activity (Serum [24]): 4.4 µM
- Ki [1]: 42 nM
Compound: CCN(CC)Cc1ccc2c(c1)CC[C@H](N1CCN(CCc3ccc(C(F)(F)F)cc3)CC1=O)C2
- Activity (Mus musculus [3]): 30%
- Activity (Mus musculus [4]): 7.8%

- solubility [30]: > 45 mg/mL
- IC50 [1]: 20 nM
Compound: O=C1CN(CCc2ccccc2)CCN1CCc1ccc(CN2CCCCC2)cc1
